In ChEMBL document CHEMBL2417490, “Synthesis and biological evaluation of pyrazolo[4,3-d]pyrimidine analogues” (Eur J Med Chem, 2013):
≈ marks a conversion by molar mass, not a printed value.

Key:
[1] = Cytotoxicity against human 7402 cells assessed as inhibition of cell replication after 72 hrs by MTT assay; type: functional, cell-based
In short: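 7402 hepatoma cells, harvested in log phase with 0.05% trypsin/1 mM EDTA and grown at 37 °C in 5% CO₂, were seeded at 1 × 10⁵ cells/mL, grown overnight and then exposed to a concentration series (final DMSO <0.1%). MTT was added for 4 h and absorbance read at 570 nm. IC₅₀ came from probit analysis.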

[2] = biological target: Xanthine dehydrogenase/oxidase (Homo sapiens, UniProt P47989); experiment: Inhibition of xanthine oxidase (unknown origin) using xanthine as substrate assessed as uric acid formation preincubated for 5 mins followed by substrate addition measured every minute up to 8 mins by spectrophotometric analysis
[3] = Cytotoxicity against human 7221 cells assessed as inhibition of cell replication after 72 hrs by MTT assay; type: functional, cell-based
In short: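 7221 hepatoma cells, harvested in log phase with 0.05% trypsin/1 mM EDTA and grown at 37 °C in 5% CO₂, were plated, grown overnight and then exposed to a concentration series (final DMSO <0.1%). MTT was added for 4 h and absorbance read at 570 nm. IC₅₀ came from probit analysis.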

Sequence of Xanthine dehydrogenase/oxidase (P47989 whole entry): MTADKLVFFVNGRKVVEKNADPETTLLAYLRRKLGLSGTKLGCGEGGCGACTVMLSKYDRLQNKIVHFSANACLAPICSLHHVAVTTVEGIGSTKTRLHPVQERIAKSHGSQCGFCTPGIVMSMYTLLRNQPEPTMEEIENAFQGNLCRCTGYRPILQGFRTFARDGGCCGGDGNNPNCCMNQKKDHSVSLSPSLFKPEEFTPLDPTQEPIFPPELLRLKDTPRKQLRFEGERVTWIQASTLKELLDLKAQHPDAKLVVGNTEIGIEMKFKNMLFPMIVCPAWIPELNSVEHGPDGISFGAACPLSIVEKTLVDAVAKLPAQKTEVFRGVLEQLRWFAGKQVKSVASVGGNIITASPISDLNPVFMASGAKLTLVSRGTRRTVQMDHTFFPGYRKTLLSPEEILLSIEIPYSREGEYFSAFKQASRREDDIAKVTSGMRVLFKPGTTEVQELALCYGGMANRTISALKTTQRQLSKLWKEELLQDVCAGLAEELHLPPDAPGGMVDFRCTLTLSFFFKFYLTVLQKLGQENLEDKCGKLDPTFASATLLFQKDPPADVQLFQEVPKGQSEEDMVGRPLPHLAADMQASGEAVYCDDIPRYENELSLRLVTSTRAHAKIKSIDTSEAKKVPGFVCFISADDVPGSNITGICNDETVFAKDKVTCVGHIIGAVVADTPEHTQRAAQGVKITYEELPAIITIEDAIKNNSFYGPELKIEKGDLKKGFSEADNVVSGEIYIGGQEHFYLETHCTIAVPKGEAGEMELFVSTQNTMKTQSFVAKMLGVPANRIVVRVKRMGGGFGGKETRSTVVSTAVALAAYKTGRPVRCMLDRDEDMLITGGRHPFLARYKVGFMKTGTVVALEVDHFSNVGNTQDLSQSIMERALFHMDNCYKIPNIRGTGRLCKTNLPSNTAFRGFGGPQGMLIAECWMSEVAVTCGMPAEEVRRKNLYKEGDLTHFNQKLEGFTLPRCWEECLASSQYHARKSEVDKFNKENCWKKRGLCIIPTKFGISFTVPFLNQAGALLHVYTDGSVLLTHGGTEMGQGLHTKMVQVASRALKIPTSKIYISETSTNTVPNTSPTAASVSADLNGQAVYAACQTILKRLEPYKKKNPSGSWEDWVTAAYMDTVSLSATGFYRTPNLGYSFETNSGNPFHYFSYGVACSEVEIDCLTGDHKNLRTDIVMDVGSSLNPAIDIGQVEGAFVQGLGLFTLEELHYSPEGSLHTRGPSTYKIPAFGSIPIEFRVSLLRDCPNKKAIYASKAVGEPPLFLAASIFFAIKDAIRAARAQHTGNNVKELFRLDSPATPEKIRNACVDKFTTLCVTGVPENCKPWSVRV

Row | Compound | IC50 [1] [µg/mL] | IC50 ([2]; read-out: IC50 (converted)) [µM] | IC50 [3] [µg/mL] | IC50 [2]
1 | CCOC(=O)Cn1ncc2c(Nc3ccc(NS(=O)(=O)c4ccccc4)cc3)ncnc21 | > 100 | 172 | > 100 | 
2 | CCOC(=O)Cn1ncc2c(Nc3ccc(NC(=O)c4ccccc4)cc3)ncnc21 | > 100 | 81.9 | > 100 | 
3 | O=C(O)Cn1ncc2c(Nc3ccc(NC(=O)c4ccccc4)cc3)ncnc21 | > 100 | 104 | > 100 | 
4 | CC(=O)Nc1ccc(Nc2ncnc3c2cnn3CC(=O)O)cc1 | > 64 | 103 | > 64 | 
5 | O=C(O)Cn1ncc2c(Nc3ccc(NS(=O)(=O)c4ccc([N+](=O)[O-])cc4)cc3)ncnc21 | > 100 | 190 | > 100 | 
6 | O=C(O)Cn1ncc2c(Nc3ccc(NS(=O)(=O)c4ccc(Br)cc4)cc3)ncnc21 | > 64 | > 199 | > 64 | 
7 | CCOC(=O)Cn1ncc2c(Nc3ccc(NC(C)=O)cc3)ncnc21 | > 64 | 109 | > 64 | 
8 | CCOC(=O)Cn1ncc2c(Nc3ccc(NC(=O)CCl)cc3)ncnc21 | 7.27 (≈ 18.7 µM) |  | 3.51 (≈ 9.03 µM) | 
9 | O=C(O)Cn1ncc2c(Nc3ccc(NC(=O)CCl)cc3)ncnc21 | > 100 | 102 | > 100 | 
10 | O=C(O)Cn1ncc2c(Nc3ccc(NS(=O)(=O)c4ccccc4)cc3)ncnc21 | > 100 | 144 | > 100 | 
11 | CCOC(=O)Cn1ncc2c(Cl)ncnc21 | > 100 |  | > 100 | Not Active
12 | CCOC(=O)Cn1ncc2c(Nc3ccc(NS(=O)(=O)c4ccc(Br)cc4)cc3)ncnc21 | > 64 |  | > 64 | Not Active
13 | C=CCNC1=C2C[C@@H](C)C[C@H](OC)[C@H](O)[C@@H](C)/C=C(\C)[C@H](OC(N)=O)[C@@H](OC)/C=C\C=C(/C)C(=O)NC(=CC1=O)C2=O (stereo in doubt) [TANESPIMYCIN] | 7.27 (≈ 12.4 µM) |  | 5.77 (≈ 9.85 µM) | 
14 | CCOC(=O)Cn1ncc2c(Nc3ccc(N)cc3)ncnc21 | > 64 |  | > 64 | 
15 | CCOC(=O)Cn1ncc2c(Nc3ccc(NS(=O)(=O)c4ccc([N+](=O)[O-])cc4)cc3)ncnc21 | > 64 | > 201 | > 64 | 
